The source of these data is ChEMBL document CHEMBL4396885, “Thioether-based 2-aminobenzamide derivatives: Novel HDAC inhibitors with potent in vitro and in vivo antitumor activity” (Eur J Med Chem, 2019).

pIC50: −log10 of the molar value.

Assay [1] relates to SMMC-7721. The experiment in a line: Antiproliferative activity against human SMMC7721 cells assessed as growth inhibition at 8 uM after 72 hrs by CCK-8 assay relative to control. It counts as functional. The conditions noted are these: SMMC-7721, 72 h, read-out: GI.
Assay [2] concerns A-375. The experiment in a line: Antiproliferative activity against human A375 cells assessed as growth inhibition at 8 uM after 72 hrs by CCK-8 assay relative to control. The conditions noted are these: A-375, 72 h, read-out: GI. It counts as functional.
The target of another assay is Histone deacetylase. The experiment in a line: Inhibition of HDAC in human HeLa cell nuclear extract assessed as decrease in deacetylation of FLUOR DE LYS Green substrate preincubated for 10 mins followed by substrate addition and measured after 30 mins by fluorescence based assay. It counts as cell-free.
In assay [3] the test system is SMMC-7721. The experiment in a line: Antiproliferative activity against human SMMC7721 cells assessed as growth inhibition at 2 uM after 72 hrs by CCK-8 assay relative to control. It counts as functional. The conditions noted are these: SMMC-7721, 72 h, read-out: GI. On the technique in general: Formazan colour is commonly taken as a measure of viable cells.
Assay [4] concerns HeLa. The experiment in a line: Antiproliferative activity against human HeLa cells assessed as growth inhibition at 2 uM after 72 hrs by CCK-8 assay relative to control. It counts as functional. Conditions: read-out: GI.
A further assay has as its system NIH3T3. The experiment in a line: Cytotoxicity against mouse NIH/3T3 cells assessed as reduction in cell viability after 72 hrs by CCK-8 assay. It counts as cell-based. The conditions noted are these: NIH3T3, 72 h.
The next assay concerns the target Histone deacetylase 2 (Homo sapiens, UniProt Q92769). The experiment in a line: Inhibition of recombinant human HDAC2 assessed as decrease in deacetylation of FLUOR DE LYS Green substrate preincubated for 10 mins followed by substrate addition and measured after 30 mins by fluorescence based assay.
Assay [5] deals with HCT-116. The experiment in a line: Antiproliferative activity against human HCT116 cells assessed as growth inhibition at 8 uM after 72 hrs by CCK-8 assay relative to control. It counts as functional. Conditions: HCT-116, 72 h, read-out: GI.
The subject of assay [6] is A549. The experiment in a line: Antiproliferative activity against human A549 cells assessed as decrease in cell viability after 72 hrs by CCK-8 assay. It counts as functional, cell-based. Conditions: A549, 72 h. Summed up:
(§1)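 Cells grown to 70–85% confluence (A375, A549, HCT116 in RPMI1640; HeLa, SMMC7721 in DMEM; 10% FBS, 37 °C, 5% CO2), seeded 4000/well, dosed after 12 h across a concentration range, incubated 72 h, then CCK-8 for 1 h; absorbance at 450 nm. IC50 as mean ± SD of three separate experiments.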

Assay [7] has as its system SMMC-7721. The experiment in a line: Antiproliferative activity against human SMMC7721 cells assessed as decrease in cell viability after 72 hrs by CCK-8 assay. It counts as functional, cell-based. The conditions noted are these: SMMC-7721, 72 h. The procedure, abridged: as §1
Assay [8] deals with HCT-116. The experiment in a line: Antiproliferative activity against human HCT116 cells assessed as decrease in cell viability after 72 hrs by CCK-8 assay. The conditions noted are these: HCT-116, 72 h. It counts as functional, cell-based. Summed up:
as §1

In the next assay the target is T1, Histone deacetylase 8 (Homo sapiens, UniProt Q9BY41).
T1 sequence (Q9BY41 whole entry): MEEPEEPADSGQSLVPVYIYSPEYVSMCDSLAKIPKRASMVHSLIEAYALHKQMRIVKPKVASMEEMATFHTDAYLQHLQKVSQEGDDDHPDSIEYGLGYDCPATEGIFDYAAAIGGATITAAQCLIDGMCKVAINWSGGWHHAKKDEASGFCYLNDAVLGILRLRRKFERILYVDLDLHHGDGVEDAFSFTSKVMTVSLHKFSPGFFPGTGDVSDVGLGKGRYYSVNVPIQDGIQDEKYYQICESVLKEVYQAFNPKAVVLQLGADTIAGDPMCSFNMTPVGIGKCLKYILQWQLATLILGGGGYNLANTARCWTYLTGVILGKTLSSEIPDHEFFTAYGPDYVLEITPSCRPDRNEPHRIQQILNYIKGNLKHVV
The experiment in a line: Inhibition of recombinant human HDAC8 assessed as decrease in deacetylation of FLUOR DE LYS substrate preincubated for 10 mins followed by substrate addition and measured after 30 mins by fluorescence based assay.

In assay [9] the test system is HeLa. The experiment in a line: Antiproliferative activity against human HeLa cells assessed as decrease in cell viability after 72 hrs by CCK-8 assay. It counts as functional, cell-based. Summed up:
as §1

The test system of assay [10] is A-375. The experiment in a line: Antiproliferative activity against human A375 cells assessed as decrease in cell viability after 72 hrs by CCK-8 assay. It counts as functional, cell-based. Conditions: A-375, 72 h. The procedure, abridged:
as §1

In assay [11] the target is T2, Protein deacetylase HDAC6 (Homo sapiens, UniProt Q9UBN7).
T2 sequence (Q9UBN7 whole entry): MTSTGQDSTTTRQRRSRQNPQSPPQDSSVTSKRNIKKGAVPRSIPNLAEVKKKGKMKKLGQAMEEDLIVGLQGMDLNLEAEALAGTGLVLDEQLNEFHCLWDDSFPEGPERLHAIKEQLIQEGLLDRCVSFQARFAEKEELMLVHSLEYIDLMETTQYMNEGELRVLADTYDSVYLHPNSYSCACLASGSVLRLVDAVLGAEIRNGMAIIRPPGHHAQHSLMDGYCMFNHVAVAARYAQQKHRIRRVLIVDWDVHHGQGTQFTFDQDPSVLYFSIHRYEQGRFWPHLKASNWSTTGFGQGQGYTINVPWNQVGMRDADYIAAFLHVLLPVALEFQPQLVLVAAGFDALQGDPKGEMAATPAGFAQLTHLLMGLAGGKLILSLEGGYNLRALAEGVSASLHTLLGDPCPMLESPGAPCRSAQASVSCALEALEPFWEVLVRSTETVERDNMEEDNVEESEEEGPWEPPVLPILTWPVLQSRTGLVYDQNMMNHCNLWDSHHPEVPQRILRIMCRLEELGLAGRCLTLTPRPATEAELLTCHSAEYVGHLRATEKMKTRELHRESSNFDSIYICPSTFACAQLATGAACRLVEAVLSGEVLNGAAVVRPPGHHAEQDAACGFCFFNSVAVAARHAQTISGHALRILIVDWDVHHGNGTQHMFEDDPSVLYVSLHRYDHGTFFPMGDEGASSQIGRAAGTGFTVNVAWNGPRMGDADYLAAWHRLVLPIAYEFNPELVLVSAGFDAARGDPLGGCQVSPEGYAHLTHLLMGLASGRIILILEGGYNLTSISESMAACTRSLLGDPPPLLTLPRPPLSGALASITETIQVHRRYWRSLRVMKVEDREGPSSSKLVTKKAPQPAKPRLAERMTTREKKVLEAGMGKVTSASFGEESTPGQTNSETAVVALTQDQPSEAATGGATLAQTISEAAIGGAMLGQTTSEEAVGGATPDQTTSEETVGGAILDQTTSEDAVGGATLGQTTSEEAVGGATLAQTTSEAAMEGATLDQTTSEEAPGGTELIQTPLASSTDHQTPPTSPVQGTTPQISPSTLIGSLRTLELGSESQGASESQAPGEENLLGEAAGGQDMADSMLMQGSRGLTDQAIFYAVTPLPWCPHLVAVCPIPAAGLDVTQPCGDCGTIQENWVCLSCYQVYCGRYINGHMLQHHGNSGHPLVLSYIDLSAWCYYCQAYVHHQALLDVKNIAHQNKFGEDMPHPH
The experiment in a line: Inhibition of recombinant human His tagged HDAC6 expressed in baculovirus infected insect cells assessed as decrease in deacetylation of FLUOR DE LYS SIRT1 substrate by measuring decrease in fluorescence preincubated for 10 mins followed by substrate addition and measured after 30 mins by fluorescence based assay.

For assay [12], the system named is HCT-116. The experiment in a line: Antiproliferative activity against human HCT116 cells assessed as growth inhibition at 2 uM after 72 hrs by CCK-8 assay relative to control. It counts as functional. The conditions noted are these: HCT-116, 72 h, read-out: GI.
Assay [13] deals with HeLa. The experiment in a line: Antiproliferative activity against human HeLa cells assessed as growth inhibition at 8 uM after 72 hrs by CCK-8 assay relative to control. It counts as functional. Conditions: read-out: GI.
The test system of assay [14] is A549. The experiment in a line: Antiproliferative activity against human A549 cells assessed as growth inhibition at 2 uM after 72 hrs by CCK-8 assay relative to control. Conditions: A549, 72 h, read-out: GI. It counts as functional.
In assay [15] the test system is A549. The experiment in a line: Antiproliferative activity against human A549 cells assessed as growth inhibition at 8 uM after 72 hrs by CCK-8 assay relative to control. It counts as functional. The conditions noted are these: A549, 72 h, read-out: GI.
In the next assay the target is Histone deacetylase 1 (Homo sapiens, UniProt Q13547). The experiment in a line: Inhibition of recombinant human His tagged HDAC1 expressed in baculovirus infected insect cells assessed as decrease in deacetylation of FLUOR DE LYS Green substrate preincubated for 10 mins followed by substrate addition and measured after 30 mins by fluorescence based assay.
Chain of Histone deacetylase 1 (Q13547 whole entry): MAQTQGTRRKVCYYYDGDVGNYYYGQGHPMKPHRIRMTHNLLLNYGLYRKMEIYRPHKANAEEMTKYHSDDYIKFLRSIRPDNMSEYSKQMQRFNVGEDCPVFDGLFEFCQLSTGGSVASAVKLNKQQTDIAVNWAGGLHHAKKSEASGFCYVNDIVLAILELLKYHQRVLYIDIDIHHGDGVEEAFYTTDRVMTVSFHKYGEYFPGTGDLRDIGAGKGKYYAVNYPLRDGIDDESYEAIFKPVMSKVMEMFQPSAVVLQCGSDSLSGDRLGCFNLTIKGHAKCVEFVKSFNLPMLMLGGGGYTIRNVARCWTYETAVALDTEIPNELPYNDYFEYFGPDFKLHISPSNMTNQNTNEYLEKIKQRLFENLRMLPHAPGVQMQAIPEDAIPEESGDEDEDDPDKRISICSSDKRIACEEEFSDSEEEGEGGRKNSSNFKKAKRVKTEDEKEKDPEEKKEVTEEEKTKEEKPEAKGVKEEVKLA
Assay [16] has as its system A-375. The experiment in a line: Antiproliferative activity against human A375 cells assessed as growth inhibition at 2 uM after 72 hrs by CCK-8 assay relative to control. It counts as functional. The conditions noted are these: A-375, 72 h, read-out: GI.
For assay [17], the target named is Histone deacetylase 3/NCoR1 (Homo sapiens, UniProt O15379). The experiment in a line: Inhibition of recombinant human HDAC3/NCOR1 assessed as decrease in deacetylation of FLUOR DE LYS SIRT1 substrate preincubated for 10 mins followed by substrate addition and measured after 30 mins by fluorescence based assay. It counts as protein-complex assay.
Chain of Histone deacetylase 3/NCoR1 (O15379 whole entry): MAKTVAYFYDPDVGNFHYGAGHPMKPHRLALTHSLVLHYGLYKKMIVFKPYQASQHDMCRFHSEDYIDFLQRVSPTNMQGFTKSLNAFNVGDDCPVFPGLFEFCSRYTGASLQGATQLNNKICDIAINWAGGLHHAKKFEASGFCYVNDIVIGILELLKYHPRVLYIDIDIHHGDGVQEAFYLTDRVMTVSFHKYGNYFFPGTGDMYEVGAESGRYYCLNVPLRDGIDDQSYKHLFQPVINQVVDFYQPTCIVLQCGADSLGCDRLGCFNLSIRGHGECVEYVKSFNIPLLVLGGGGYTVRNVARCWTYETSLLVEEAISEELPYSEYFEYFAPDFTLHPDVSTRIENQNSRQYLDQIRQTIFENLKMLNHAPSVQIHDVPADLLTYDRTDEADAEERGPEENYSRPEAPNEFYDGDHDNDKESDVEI
Chain of Histone deacetylase 3/NCoR1 (O75376 whole entry, further chain): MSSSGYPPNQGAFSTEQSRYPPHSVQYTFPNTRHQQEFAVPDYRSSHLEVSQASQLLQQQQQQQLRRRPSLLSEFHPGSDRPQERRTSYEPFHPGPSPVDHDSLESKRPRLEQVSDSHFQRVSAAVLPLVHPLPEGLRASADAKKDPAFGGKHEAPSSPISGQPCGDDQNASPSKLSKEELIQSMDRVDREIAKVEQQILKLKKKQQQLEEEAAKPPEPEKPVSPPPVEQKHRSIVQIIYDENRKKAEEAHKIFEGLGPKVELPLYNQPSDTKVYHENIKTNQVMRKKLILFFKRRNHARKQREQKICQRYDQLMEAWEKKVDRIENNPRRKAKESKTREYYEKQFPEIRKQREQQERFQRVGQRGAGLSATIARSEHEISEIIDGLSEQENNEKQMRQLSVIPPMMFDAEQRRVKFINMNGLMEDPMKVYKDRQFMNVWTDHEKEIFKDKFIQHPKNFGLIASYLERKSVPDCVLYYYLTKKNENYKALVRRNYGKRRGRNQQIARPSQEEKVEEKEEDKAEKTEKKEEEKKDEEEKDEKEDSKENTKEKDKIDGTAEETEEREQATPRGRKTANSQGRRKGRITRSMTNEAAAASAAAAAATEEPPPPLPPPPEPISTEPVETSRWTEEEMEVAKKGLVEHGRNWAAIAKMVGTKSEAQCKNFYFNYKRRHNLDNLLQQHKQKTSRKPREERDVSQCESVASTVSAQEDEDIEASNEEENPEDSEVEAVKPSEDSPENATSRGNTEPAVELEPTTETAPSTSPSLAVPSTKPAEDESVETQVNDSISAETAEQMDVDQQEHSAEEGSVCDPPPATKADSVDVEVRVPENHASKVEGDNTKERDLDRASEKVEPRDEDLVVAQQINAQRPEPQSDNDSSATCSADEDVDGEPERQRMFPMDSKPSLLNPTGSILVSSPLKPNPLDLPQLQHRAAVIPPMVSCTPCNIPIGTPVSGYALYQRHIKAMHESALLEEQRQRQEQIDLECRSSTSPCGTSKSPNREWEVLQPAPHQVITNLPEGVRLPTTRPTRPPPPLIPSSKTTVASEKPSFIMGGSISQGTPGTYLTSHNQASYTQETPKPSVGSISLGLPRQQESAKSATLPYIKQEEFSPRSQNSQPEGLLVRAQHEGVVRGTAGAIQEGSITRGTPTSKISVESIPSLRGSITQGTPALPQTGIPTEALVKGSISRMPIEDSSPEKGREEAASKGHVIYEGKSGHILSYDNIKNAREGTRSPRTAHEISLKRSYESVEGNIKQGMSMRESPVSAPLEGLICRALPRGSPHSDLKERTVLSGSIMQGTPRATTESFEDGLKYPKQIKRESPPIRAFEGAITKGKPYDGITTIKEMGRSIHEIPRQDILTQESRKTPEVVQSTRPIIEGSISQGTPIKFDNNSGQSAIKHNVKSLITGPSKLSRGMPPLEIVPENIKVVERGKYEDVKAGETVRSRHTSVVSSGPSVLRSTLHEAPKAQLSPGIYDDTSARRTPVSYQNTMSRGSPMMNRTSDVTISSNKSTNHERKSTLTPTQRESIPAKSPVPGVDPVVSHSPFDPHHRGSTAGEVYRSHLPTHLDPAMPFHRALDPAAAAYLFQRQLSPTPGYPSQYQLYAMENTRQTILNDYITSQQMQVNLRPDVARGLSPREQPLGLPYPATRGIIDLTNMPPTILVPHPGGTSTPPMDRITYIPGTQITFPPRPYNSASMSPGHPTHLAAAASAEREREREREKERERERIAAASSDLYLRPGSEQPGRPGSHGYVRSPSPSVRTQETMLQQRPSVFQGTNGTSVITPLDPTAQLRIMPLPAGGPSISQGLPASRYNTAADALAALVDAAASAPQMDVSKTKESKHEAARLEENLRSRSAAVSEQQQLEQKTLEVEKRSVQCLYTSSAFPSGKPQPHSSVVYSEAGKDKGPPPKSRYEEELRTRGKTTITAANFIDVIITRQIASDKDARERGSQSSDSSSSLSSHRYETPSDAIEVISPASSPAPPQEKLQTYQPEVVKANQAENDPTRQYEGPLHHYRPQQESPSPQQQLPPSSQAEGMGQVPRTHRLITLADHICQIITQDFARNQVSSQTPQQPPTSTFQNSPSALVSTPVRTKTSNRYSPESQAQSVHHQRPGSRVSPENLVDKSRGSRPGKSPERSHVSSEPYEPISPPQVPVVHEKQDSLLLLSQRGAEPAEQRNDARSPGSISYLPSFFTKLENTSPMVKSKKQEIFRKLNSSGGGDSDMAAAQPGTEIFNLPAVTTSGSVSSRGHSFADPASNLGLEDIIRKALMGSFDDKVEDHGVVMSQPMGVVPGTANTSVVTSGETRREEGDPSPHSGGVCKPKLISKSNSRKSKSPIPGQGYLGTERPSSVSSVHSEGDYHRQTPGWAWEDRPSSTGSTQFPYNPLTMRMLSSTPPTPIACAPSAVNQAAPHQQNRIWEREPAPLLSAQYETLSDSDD

Chain of Histone deacetylase 2 (Q92769 whole entry): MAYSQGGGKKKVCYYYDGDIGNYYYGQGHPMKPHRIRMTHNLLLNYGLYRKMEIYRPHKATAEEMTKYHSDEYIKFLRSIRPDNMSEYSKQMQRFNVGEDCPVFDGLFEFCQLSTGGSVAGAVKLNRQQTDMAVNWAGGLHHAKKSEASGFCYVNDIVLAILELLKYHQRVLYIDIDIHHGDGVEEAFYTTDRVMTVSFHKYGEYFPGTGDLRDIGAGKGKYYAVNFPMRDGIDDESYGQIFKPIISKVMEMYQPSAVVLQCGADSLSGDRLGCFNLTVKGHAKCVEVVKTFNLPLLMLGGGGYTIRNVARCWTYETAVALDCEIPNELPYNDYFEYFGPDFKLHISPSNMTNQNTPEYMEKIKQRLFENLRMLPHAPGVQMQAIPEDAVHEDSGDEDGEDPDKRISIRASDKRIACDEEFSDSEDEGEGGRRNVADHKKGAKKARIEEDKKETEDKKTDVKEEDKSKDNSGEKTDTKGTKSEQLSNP

Turning to `Nc1ccccc1NC(=O)c1ccc(CSc2nccc(C(F)(F)F)n2)cc1`, the inhibition of growth at 8 µM is 80.6% with SMMC-7721 [1]; 80.1% in the assay with A-375 [2]; 93.1% with HCT-116 [5]; 83.4% in the assay on HeLa [13]; 95.1% in the assay with A549 [15]. Further, at Histone deacetylase, the IC50 – broadly, the concentration that gives 50% inhibition – turned out to be 1995 nM. Further, the inhibition of growth at 2 µM is 66.1% in the assay on SMMC-7721 [3]; 68.3% with HeLa [4]; 82.7% with HCT-116 [12]; 75.4% in the assay on A549 [14]; 54.4% in the assay on A-375 [16]. For the same compound, the pIC50 (as a rule, the IC50 on a negative log10 scale, so that one unit is a factor of ten) with NIH3T3 is 5.73; on Histone deacetylase 2, 6.36; with A549 [6] it was 6.01; in the assay on SMMC-7721 [7] it was 5.72; in the assay on HCT-116 [8] it was 5.94; at Histone deacetylase 8, under 4.49. For the same compound, the pIC50 with HeLa [9] was 5.94; in the assay with A-375 [10], 5.81; in assay [11], under 4.49; on Histone deacetylase 1, 7.96; in assay [17], 6.56.

Take `Nc1ccccc1NC(=O)c1ccc(CSCCc2ccccc2)cc1`: the inhibition of growth at 8 µM is 77.9% with SMMC-7721 [1]; 69.9% in the assay with A-375 [2]; 81.3% with HCT-116 [5]; 74.8% in the assay with HeLa [13]; 84.1% in the assay with A549 [15]. Moreover, the inhibition of growth at 2 µM in the assay with SMMC-7721 [3] was found to be 28.1%; in the assay on HeLa [4], 27.7%; with HCT-116 [12], 30.5%; with A549 [14], 44.9%; with A-375 [16], 21.8%. For the same compound, the pIC50 with A549 [6] is 5.49; in the assay on SMMC-7721 [7], 5.31; in the assay on HCT-116 [8] it was 5.55; in the assay with HeLa [9] it was 5.19; with A-375 [10], 5.54.

In the case of `Cc1cc(C)cc(SCc2ccc(C(=O)Nc3ccccc3N)cc2)c1`, the inhibition of growth at 8 µM was 85.1% in the assay on SMMC-7721 [1]; 74.7% in the assay with A-375 [2]; 72.9% with HCT-116 [5]; 78.8% with HeLa [13]; 78.5% in the assay on A549 [15]. The IC50 at Histone deacetylase was 10720 nM. For the same compound, the inhibition of growth at 2 µM with SMMC-7721 [3] stood at 29.1%; with HeLa [4] it was 40.1%; with HCT-116 [12] it was 3.22%; in the assay with A549 [14] it was 33.3%; with A-375 [16], 48.5%. Also, the pIC50 in the assay with NIH3T3 was 5.48; on Histone deacetylase 2 it was 6.86; in the assay on A549 [6], 5.54; in the assay with SMMC-7721 [7], 5.56; with HCT-116 [8], 5.60; on Histone deacetylase 8, under 4.49. Moreover, the pIC50 in the assay with HeLa [9] was 5.68; in the assay with A-375 [10], 5.44; in [11], under 4.49; at Histone deacetylase 1, 7.70; in assay [17], 6.42.
